Experimental data reported in ChEMBL document CHEMBL1135595, “Design, synthesis and biological evaluation of novel N-alkyl- and N-acyl-(7-substituted-2-phenylimidazo[1,2-a][1,3,5]triazin-4-yl)amines (ITAs) as novel A(1) adenosine receptor antagonists” (J Med Chem, 2002).

What was measured:
Adenosine receptor A1 = target: T1, Adenosine receptor A1 (Bos taurus, UniProt P28190); assay: Displacement of [3H]CHA from Adenosine A1 receptor in bovine cortical membranes.; format: cell membranes
T1 sequence (P28190 whole entry): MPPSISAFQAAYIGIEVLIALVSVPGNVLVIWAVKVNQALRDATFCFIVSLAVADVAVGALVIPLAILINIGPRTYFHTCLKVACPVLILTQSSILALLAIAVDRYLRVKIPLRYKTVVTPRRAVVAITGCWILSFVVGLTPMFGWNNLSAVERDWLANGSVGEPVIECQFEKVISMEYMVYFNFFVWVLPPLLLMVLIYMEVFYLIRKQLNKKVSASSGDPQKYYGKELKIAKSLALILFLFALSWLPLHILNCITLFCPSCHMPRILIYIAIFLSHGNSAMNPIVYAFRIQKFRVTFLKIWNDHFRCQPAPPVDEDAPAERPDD
How it was run: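 Compounds were dissolved in DMSO (≤2% in assay) and tested at six or more concentrations. n = 4 independent experiments in triplicate. Ki and IC50 ± SEM came from iterative curve fitting. Protein was measured with BSA as standard after NaOH (0.75 N) solubilization.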

[1] = target: Adenosine receptor A2a (Bos taurus); assay: Displacement of [3H]- CGS-21680 from Adenosine A2a receptor in bovine striatal membranes.

Ki (Adenosine receptor A1) [nM]	Ki [1] [nM]	Compound
2360		CC(=O)CNc1nc(-c2ccccc2)nc2nc(C(C)C)cn12
511	> 10000	Cc1cn2c(NC34C[C@H]5C[C@@H](C3)C[C@@H](C4)C5)nc(-c3ccccc3)nc2n1
12	> 10000	CC(=O)CNc1nc(-c2ccccc2)nc2nc(C)cn12
27.2		Cc1cn2c(NC(=O)c3ccccc3)nc(-c3ccccc3)nc2n1
23	3200	CC(=O)Nc1nc(-c2ccccc2)nc2nc(-c3ccccc3)cn12
> 10000		CC(=O)CNc1nc(-c2ccccc2)nc2nc(-c3ccccc3)cn12
231		Cc1cn2c(NCC3CCCCC3)nc(-c3ccccc3)nc2n1
41	4100	Cc1cn2c(NC3CCCC3)nc(-c3ccccc3)nc2n1
3900		Cc1cn2c(NCc3ccccc3)nc(-c3ccccc3)nc2n1
5.8	> 10000	CC(C)c1cn2c(NC(=O)C3CCCC3)nc(-c3ccccc3)nc2n1
17	2500	O=C(Nc1nc(-c2ccccc2)nc2nc(-c3ccccc3)cn12)C1CCCC1
116		Cc1cn2c(NC(=O)C3CCCCC3)nc(-c3ccccc3)nc2n1
4.4		Cc1cn2c(NC(=O)C3CCCC3)nc(-c3ccccc3)nc2n1
> 10000		CCc1cn2c(NCC(C)=O)nc(-c3ccccc3)nc2n1
> 10000	> 10000	CCC(=O)CNc1nc(-c2ccccc2)nc2nc(C)cn12
3.3		CCc1cn2c(NC(=O)C3CCCC3)nc(-c3ccccc3)nc2n1
332		Cc1cn2c(N)nc(-c3ccccc3)nc2n1
855	> 10000	CC(=O)Nc1nc(-c2ccccc2)nc2nc(C)cn12
